The source made the active and inactive calls. No cut-off for these calls is given here.
Assays:
Pancreatic islet [1] = experiment: Induction of beta-cell proliferation in human pancreatic islets at 10 uM incubated for 96 hrs by Ki67 and insulin immunolabelling method; format: functional, cell-based
Outline: (§1)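 Human islets from the NIH/NIDDK IIDP dispersed onto coverslips with Accutase, then treated with compound or vehicle (0.1% DMSO) in RPMI1640 complete medium for 96 h. Cells fixed, stained for insulin and Ki67, imaged; Ki67/insulin double-positive and total insulin-positive cells counted. Islets from 3 to 5 adult donors, at least 1000 beta cells counted per donor; n = 4–5, SEM.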

[2] = target: Dual specificity tyrosine-phosphorylation-regulated kinase 1A (Rattus norvegicus) (UniProt Q63470); experiment: Inhibition of DYRK1A in rat R7T1 cells expressing expressing NFAT2-GFP assessed as induction of NFAT2-GFP nuclear translocation at 10 uM incubated for 24 hrs by; format: cell-based
Outline: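 Immortalized R7T1 rat beta cells infected with adenovirus expressing NFAT2-GFP for 48 h, then exposed to compound at 10 μM for a further 24 h. Cells imaged and NFAT2-GFP nuclear translocation scored as nuclear frequency, at least 1000 cells counted; n = 3, SEM.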

Pancreatic islet [3] = experiment: Induction of beta-cell proliferation in human pancreatic islets incubated for 96 hrs by Ki67 and insulin immunolabelling method; format: functional, cell-based; outline: as §1
Pancreatic islet [4] = experiment: Induction of beta-cell proliferation in human pancreatic islets at 30 uM incubated for 96 hrs by Ki67 and insulin immunolabelling method; format: functional, cell-based; outline: as §1
[5] = Toxicity in human pancreatic islets at 30 uM; format: cell-based; settings: pancreatic islet
[6] = target: Cyclin-dependent kinase 8 (Homo sapiens) (UniProt P49336); experiment: Inhibition of human CDK8 expressed in bacterial expression system assessed as remaining enzyme activity at 10 uM by kinome scan assay
Sequence of Cyclin-dependent kinase 8 (Homo sapiens) (P49336 whole entry): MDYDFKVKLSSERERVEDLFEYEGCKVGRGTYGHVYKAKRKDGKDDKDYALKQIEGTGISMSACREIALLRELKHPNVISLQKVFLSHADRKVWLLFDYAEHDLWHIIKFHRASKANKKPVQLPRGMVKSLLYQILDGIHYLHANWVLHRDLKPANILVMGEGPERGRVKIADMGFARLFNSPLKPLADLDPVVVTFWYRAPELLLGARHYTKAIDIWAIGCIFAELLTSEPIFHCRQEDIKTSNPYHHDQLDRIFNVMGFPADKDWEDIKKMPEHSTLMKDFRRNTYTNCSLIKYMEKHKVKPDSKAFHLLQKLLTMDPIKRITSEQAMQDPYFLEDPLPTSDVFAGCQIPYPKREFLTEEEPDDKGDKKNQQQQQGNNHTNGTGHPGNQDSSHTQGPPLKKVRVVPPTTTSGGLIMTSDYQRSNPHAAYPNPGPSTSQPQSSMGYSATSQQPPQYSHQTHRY

[7] = Toxicity in human pancreatic islets at >10 uM; settings: pancreatic islet
[8] = target: Death-associated protein kinase 3 (Homo sapiens) (UniProt O43293); experiment: Inhibition of human DAPK3 expressed in bacterial expression system assessed as remaining enzyme activity at 10 uM by kinome scan assay
[9] = target: Serine/threonine-protein kinase 17B (Homo sapiens) (UniProt O94768); experiment: Inhibition of human DRAK2 expressed in bacterial expression system assessed as remaining enzyme activity at 10 uM by kinome scan assay
Sequence of Serine/threonine-protein kinase 17B (Homo sapiens) (O94768 whole entry): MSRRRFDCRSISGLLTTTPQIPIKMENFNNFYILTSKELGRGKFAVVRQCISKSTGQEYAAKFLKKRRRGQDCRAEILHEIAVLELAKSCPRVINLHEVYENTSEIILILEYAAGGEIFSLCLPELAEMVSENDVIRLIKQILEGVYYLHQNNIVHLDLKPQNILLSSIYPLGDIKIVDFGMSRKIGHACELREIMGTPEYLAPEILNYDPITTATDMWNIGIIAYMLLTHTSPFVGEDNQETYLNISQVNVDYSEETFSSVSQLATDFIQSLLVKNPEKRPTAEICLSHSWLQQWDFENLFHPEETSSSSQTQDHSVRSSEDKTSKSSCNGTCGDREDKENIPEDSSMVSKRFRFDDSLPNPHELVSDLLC

[10] = target: Dual specificity tyrosine-phosphorylation-regulated kinase 1B (Homo sapiens) (UniProt Q9Y463); experiment: Inhibition of human DYRK1B expressed in bacterial expression system assessed as remaining enzyme activity at 10 uM by kinome scan assay
Sequence of Dual specificity tyrosine-phosphorylation-regulated kinase 1B (Homo sapiens) (Q9Y463 whole entry, looked up): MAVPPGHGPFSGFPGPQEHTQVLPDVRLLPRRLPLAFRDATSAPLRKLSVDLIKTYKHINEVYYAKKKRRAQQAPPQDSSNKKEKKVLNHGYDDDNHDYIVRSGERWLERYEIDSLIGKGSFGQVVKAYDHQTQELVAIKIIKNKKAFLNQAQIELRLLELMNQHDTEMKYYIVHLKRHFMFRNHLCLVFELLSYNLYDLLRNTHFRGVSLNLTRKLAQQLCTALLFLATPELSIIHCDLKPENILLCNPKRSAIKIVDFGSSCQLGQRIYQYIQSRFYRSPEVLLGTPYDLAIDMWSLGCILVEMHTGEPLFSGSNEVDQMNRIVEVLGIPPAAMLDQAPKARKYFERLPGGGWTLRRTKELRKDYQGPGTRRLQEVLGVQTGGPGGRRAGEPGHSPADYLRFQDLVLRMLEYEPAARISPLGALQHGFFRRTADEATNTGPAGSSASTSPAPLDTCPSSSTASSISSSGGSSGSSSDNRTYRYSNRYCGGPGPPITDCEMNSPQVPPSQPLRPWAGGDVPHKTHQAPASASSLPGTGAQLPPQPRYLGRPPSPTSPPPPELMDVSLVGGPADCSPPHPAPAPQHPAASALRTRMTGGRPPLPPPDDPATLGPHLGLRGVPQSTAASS

[11] = target: Cyclin-dependent kinase-like 5 (Homo sapiens) (UniProt O76039); experiment: Inhibition of human CDKL5 expressed in mammalian expression system assessed as remaining enzyme activity at 10 uM by kinome scan assay
Sequence of Cyclin-dependent kinase-like 5 (Homo sapiens) (O76039 whole entry): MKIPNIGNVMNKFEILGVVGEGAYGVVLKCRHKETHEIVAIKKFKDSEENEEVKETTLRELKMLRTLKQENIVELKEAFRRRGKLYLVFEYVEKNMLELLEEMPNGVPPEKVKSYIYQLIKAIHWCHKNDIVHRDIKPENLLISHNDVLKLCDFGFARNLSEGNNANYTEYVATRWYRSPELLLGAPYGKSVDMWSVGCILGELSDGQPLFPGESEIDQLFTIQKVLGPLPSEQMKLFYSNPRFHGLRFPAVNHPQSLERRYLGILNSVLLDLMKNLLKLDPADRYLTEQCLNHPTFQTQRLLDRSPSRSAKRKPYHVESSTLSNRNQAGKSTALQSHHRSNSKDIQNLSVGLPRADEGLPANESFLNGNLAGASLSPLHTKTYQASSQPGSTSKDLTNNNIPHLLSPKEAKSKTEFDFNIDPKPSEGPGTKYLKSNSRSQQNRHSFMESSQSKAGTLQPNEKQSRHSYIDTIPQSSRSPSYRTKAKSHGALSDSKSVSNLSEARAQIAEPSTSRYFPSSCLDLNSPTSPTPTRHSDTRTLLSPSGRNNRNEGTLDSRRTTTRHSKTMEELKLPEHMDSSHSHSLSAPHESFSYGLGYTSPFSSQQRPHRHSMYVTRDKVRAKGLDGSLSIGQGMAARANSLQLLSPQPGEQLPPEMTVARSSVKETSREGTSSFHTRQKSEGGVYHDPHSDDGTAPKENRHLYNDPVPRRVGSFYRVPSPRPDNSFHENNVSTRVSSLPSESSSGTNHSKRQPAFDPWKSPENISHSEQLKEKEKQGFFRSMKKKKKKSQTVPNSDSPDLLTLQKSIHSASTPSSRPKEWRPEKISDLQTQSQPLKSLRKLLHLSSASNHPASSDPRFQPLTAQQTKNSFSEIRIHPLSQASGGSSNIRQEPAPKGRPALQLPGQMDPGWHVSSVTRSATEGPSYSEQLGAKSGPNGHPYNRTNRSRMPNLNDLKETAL

[12] = target: Homeodomain-interacting protein kinase 3 (Homo sapiens) (UniProt Q9H422); experiment: Inhibition of human HIPK3 expressed in mammalian expression system assessed as remaining enzyme activity at 10 uM by kinome scan assay
[13] = target: Phosphatidylinositol 5-phosphate 4-kinase type-2 gamma (Homo sapiens) (UniProt Q8TBX8); experiment: Inhibition of human PIP5K2C expressed in mammalian expression system assessed as remaining enzyme activity at 10 uM by kinome scan assay
[14] = target: Homeodomain-interacting protein kinase 1 (Homo sapiens) (UniProt Q86Z02); experiment: Inhibition of human HIPK1 expressed in mammalian expression system assessed as remaining enzyme activity at 10 uM by kinome scan assay
Sequence of Homeodomain-interacting protein kinase 1 (Homo sapiens) (Q86Z02 whole entry, looked up, canonical isoform): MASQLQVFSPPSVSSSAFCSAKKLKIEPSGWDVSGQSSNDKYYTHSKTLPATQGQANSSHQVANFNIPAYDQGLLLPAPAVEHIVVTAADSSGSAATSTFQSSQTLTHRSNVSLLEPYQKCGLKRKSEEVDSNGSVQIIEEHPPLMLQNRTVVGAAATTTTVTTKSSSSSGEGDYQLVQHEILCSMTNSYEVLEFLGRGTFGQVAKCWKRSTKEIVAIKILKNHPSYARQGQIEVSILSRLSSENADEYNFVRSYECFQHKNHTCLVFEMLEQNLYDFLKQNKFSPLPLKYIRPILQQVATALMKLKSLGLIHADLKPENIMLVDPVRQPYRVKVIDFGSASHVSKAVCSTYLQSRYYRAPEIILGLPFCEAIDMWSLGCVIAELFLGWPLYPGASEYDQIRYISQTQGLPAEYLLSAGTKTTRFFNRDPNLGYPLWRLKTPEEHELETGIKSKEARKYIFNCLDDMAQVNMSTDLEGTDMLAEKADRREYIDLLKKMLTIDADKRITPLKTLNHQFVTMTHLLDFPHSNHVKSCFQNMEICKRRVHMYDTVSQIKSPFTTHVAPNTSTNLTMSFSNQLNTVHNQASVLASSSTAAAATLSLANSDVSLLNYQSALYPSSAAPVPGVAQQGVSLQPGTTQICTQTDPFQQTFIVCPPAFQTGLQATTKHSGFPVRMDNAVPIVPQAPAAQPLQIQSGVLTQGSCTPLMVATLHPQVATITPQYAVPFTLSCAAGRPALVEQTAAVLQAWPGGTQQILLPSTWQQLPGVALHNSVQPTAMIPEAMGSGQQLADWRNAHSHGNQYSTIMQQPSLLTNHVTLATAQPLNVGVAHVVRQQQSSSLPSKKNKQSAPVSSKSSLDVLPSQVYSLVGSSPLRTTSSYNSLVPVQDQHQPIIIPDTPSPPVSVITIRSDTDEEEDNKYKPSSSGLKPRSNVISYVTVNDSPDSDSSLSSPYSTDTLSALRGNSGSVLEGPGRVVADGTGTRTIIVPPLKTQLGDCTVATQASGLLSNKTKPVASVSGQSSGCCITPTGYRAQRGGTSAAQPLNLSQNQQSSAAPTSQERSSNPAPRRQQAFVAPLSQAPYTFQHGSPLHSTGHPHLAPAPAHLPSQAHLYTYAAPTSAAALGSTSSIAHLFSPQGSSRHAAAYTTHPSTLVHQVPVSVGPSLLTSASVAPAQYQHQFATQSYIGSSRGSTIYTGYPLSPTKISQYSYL

[15] = target: Casein kinase I isoform alpha (Homo sapiens) (UniProt P48729); experiment: Inhibition of human CSNK1A1 expressed in mammalian expression system assessed as remaining enzyme activity at 10 uM by kinome scan assay
[16] = target: Casein kinase I isoform gamma-2 (Homo sapiens) (UniProt P78368); experiment: Inhibition of human CSNK1G2 expressed in bacterial expression system assessed as remaining enzyme activity at 10 uM by kinome scan assay
[17] = target: Homeodomain-interacting protein kinase 2 (Homo sapiens) (UniProt Q9H2X6); experiment: Inhibition of human HIPK2 expressed in mammalian expression system assessed as remaining enzyme activity at 10 uM by kinome scan assay
[18] = target: Ribosomal protein S6 kinase alpha-4 (Homo sapiens) (UniProt O75676); experiment: Inhibition of human RPS6KA4 (Kin.Dom.2-C-terminal) expressed in mammalian expression system assessed as remaining enzyme activity at 10 uM by kinome scan assay
[19] = target: Serine/threonine-protein kinase pim-1 (Homo sapiens) (UniProt P11309); experiment: Inhibition of human PIM1 expressed in bacterial expression system assessed as remaining enzyme activity at 10 uM by kinome scan assay
[20] = target: TGF-beta receptor type-2 (Homo sapiens) (UniProt P37173); experiment: Inhibition of human TGFBR2 expressed in bacterial expression system assessed as remaining enzyme activity at 10 uM by kinome scan assay
[21] = target: Death-associated protein kinase 1 (Homo sapiens) (UniProt P53355); experiment: Inhibition of human DAPK1 expressed in bacterial expression system assessed as remaining enzyme activity at 10 uM by kinome scan assay
[22] = target: Cyclin-dependent kinase 7 (Homo sapiens) (UniProt P50613); experiment: Inhibition of human CDK7 expressed in mammalian expression system assessed as remaining enzyme activity at 10 uM by kinome scan assay
[23] = target: Phosphatidylinositol 4-kinase beta (Homo sapiens) (UniProt Q9UBF8); experiment: Inhibition of human PIK4CB expressed in mammalian expression system assessed as remaining enzyme activity at 10 uM by kinome scan assay
Sequence of Phosphatidylinositol 4-kinase beta (Homo sapiens) (Q9UBF8 2-816 limits assumed): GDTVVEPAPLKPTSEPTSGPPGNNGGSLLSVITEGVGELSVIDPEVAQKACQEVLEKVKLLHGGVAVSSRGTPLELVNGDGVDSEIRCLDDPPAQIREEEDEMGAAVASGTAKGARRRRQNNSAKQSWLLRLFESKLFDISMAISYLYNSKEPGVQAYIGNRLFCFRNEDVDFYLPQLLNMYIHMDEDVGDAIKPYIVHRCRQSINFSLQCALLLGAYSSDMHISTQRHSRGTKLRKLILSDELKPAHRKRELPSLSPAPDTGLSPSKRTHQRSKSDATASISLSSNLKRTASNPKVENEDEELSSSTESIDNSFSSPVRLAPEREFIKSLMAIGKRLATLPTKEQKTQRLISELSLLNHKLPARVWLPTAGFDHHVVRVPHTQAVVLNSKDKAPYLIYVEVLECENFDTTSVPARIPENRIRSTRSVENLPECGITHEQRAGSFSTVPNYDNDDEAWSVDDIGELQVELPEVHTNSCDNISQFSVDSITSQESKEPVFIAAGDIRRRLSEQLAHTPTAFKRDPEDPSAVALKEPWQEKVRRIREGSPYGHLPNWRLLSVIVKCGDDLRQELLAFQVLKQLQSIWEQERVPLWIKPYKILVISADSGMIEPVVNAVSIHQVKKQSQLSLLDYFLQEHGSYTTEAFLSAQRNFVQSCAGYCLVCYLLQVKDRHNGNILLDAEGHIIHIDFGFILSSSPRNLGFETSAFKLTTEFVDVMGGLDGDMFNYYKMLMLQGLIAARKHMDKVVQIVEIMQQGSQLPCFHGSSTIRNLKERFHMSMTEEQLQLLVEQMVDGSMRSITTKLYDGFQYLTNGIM

[24] = target: Serine/threonine-protein kinase pim-2 (Homo sapiens) (UniProt Q9P1W9); experiment: Inhibition of human PIM2 expressed in bacterial expression system assessed as remaining enzyme activity at 10 uM by kinome scan assay
[25] = target: Death-associated protein kinase 2 (Homo sapiens) (UniProt Q9UIK4); experiment: Inhibition of human DAPK2 expressed in bacterial expression system assessed as remaining enzyme activity at 10 uM by kinome scan assay
[26] = target: Cyclin-dependent kinase 19 (Homo sapiens) (UniProt Q9BWU1); experiment: Inhibition of human CDK11 expressed in bacterial expression system assessed as remaining enzyme activity at 10 uM by kinome scan assay
[27] = target: Casein kinase II subunit alpha' (Homo sapiens) (UniProt P19784); experiment: Inhibition of human CSNK2A2 expressed in mammalian expression system assessed as remaining enzyme activity at 10 uM by kinome scan assay
[28] = target: Interleukin-1 receptor-associated kinase 1 (Homo sapiens) (UniProt P51617); experiment: Inhibition of human IRAK1 expressed in mammalian expression system assessed as remaining enzyme activity at 10 uM by kinome scan assay
[29] = target: Casein kinase II subunit alpha (Homo sapiens) (UniProt P68400); experiment: Inhibition of human CSNK2A1 expressed in mammalian expression system assessed as remaining enzyme activity at 10 uM by kinome scan assay
Sequence of Casein kinase II subunit alpha (Homo sapiens) (P68400 whole entry, looked up): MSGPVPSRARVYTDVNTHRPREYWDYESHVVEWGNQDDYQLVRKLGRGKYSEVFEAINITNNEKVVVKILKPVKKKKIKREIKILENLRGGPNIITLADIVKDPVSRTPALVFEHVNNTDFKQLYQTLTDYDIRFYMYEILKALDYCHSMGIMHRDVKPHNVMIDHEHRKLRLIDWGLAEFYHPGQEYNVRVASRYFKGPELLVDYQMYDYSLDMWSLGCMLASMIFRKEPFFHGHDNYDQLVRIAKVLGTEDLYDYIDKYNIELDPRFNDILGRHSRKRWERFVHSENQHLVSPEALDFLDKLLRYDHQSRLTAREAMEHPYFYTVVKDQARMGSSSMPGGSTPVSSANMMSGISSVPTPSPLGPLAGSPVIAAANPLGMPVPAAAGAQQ

[30] = target: Interleukin-1 receptor-associated kinase 3 (Homo sapiens) (UniProt Q9Y616); experiment: Inhibition of human IRAK3 expressed in bacterial expression system assessed as remaining enzyme activity at 10 uM by kinome scan assay
[31] = target: Citron Rho-interacting kinase (Homo sapiens) (UniProt O14578); experiment: Inhibition of human CIT expressed in bacterial expression system assessed as remaining enzyme activity at 10 uM by kinome scan assay

Question: With `COc1ccc2c(c1)[nH]c1c(CO)nccc12` as the compound, how does the Activity (Pancreatic islet [1]) read?
Answer: Its Activity is “Active”.

Question: And the inhibition [2]?
Answer: Its inhibition is “Active”.

Question: What about the Activity (Pancreatic islet [3]) of the same compound?
Answer: Its Activity is “Dose-dependent effect”.

Question: And the Activity (Pancreatic islet [4])?
Answer: The Activity was “Active”.

Question: And the Activity [5]?
Answer: Its Activity is “Non-Toxic”.

Question: Which Activity (Pancreatic islet [1]) does the source give for `COc1ccc2c(c1)[nH]c1c(C)nc(CO)cc12` here?
Answer: The Activity was “Active”.

Question: And the inhibition [2]?
Answer: Its inhibition is “Active”.

Question: And the Activity [6]?
Answer: The Activity was 0%.

Question: And the Activity (Pancreatic islet [3])?
Answer: Its Activity is “Dose-dependent effect”.

Question: And the Activity (Pancreatic islet [4])?
Answer: Its Activity is “Active”.

Question: And the Activity [5]?
Answer: The Activity was “Non-Toxic”.

Question: For `COc1ccc2c(c1)[nH]c1c(C(C)=O)nccc12`, which Activity (Pancreatic islet [4]) is on record?
Answer: The Activity was “Active”.

Question: With `COc1ccc2c(c1)[nH]c1c(Cl)nccc12` as the compound, how does the Activity (Pancreatic islet [1]) read?
Answer: The Activity was “Active”.

Question: And the Activity (Pancreatic islet [4])?
Answer: The Activity was “Active”.

Question: With `COc1ccc2c(c1)[nH]c1c(N3CCC3)nccc12` as the compound, how does the Activity (Pancreatic islet [1]) read?
Answer: The Activity was “Active”.

Question: Which Activity (Pancreatic islet [1]) does the source give for `COc1ccc2c(c1)[nH]c1c(N3CCCC3)nccc12` here?
Answer: The Activity was “inactive”.

Question: For `COc1ccc2c(c1)[nH]c1c(N3CCCC3Cc3ccccc3)nccc12` (stereo not given), which Activity (Pancreatic islet [1]) is on record?
Answer: The Activity was “inactive”.

Question: For `COc1ccc2c(c1)[nH]c1c(N3CCCC3c3ccccc3)nccc12` (stereo not given), which Activity (Pancreatic islet [1]) is on record?
Answer: Its Activity is “inactive”.

Question: Which results are given for `COc1ccc2c(c1)[nH]c1c(C)nccc12` [HARMINE]?
Answer: Activity (Pancreatic islet [1]): Active; Activity [7]: Toxic; Activity [8]: 69%; Activity [9]: 73%; Activity [10]: 6.1%; Activity [11]: 100%; Activity [12]: 9.4%; Activity [13]: 36%; Activity [14]: 21%; Activity [15]: 15%; Activity [16]: 19%; Activity [17]: 8.6%; Activity [18]: 40%; Activity [19]: 45%; Activity [20]: 78%; Activity [21]: 78%; Activity [22]: 21%; Activity [23]: 12%; Activity [24]: 39%; Activity [6]: 55%; Activity [25]: 72%; Activity [26]: 83%; Activity [27]: 23%; Activity [28]: 17%; Activity [29]: 11%; Activity [30]: 15%; Activity [31]: 29%
